pIC50: −log10 of the molar value.
Legend:
SK-OV-3 = experiment: Growth inhibition of human SK-OV3 cells; assay type: functional
HL-60 = experiment: Growth inhibition of human HL60 cells; assay type: functional
[1] = Inhibition of HIF1 activation in PC3 cells by TK-luciferase assay; assay type: cell-based; conditions: Homo sapiens, PC-3
Summary of the method: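 HIF-1 reporter (pHRE-TK-Luc) assays in transfected PC-3 or T47D cells; HIF-1 induced by hypoxia or by the hypoxia mimetic 1,10-phenanthroline (10 μM); compounds at half-log concentrations; luciferase activity measured; IC50 from experiments in triplicate.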

EKVX = experiment: Growth inhibition of human EKVX cells; assay type: functional
OVCAR-8 = experiment: Growth inhibition of human OVACAR8 cells; assay type: functional
KM12 = experiment: Growth inhibition of human KM12 cells; assay type: functional
U-251 = experiment: Growth inhibition of human U251 cells; assay type: functional
IGROV-1 = experiment: Growth inhibition of human IGROV1 cells; assay type: functional
Hs-578T = experiment: Growth inhibition of human HS578T cells; assay type: functional
SN12C = experiment: Growth inhibition of human SN12C cells; assay type: functional
HOP-92 = experiment: Growth inhibition of human HOP92 cells; assay type: functional
MDA-MB-231 = experiment: Growth inhibition of human MDA-MB-231 cells; assay type: functional
MDA-MB-435 = experiment: Growth inhibition of human MDA-MB-435 cells; assay type: functional
SF-539 = experiment: Growth inhibition of human SF539 cells; assay type: functional
A549 = experiment: Growth inhibition of human A549 cells; assay type: functional
HT-29 = experiment: Growth inhibition of human HT29 cells; assay type: functional
[2] = Growth inhibition of human OVACAR3 cells; assay type: functional
SK-MEL-5 = experiment: Growth inhibition of human SK-MEL5 cells; assay type: functional
NCI/ADR-RES = experiment: Growth inhibition of human NCI/ADR-RES cells; assay type: functional
DU-145 = experiment: Growth inhibition of human DU145 cells; assay type: functional
[3] = read-out: Log LC50 (the source's name) (converted)

`CCCc1cc(=O)c2c(O)c3c(OC)cc(O)cc3cc2o1` showed an LC50 (SK-OV-3) of over 100 µM, a TGI (SK-OV-3; read-out: Log TGI (converted)) of 85.1 µM and a GI50 (HL-60) of 30.9 µM. It also gave an LC50 (HL-60) of over 100 µM, a TGI (HL-60; read-out: Log TGI (converted)) of 61.7 µM and a pIC50 [1] of 6.00. For the same compound, the GI50 (EKVX) was 28.8 µM, the CC50 (EKVX; [3]) was over 100 µM and the TGI (EKVX; read-out: Log TGI (converted)) was 97.7 µM. For the same compound, the GI50 (OVCAR-8) was 28.8 µM, the LC50 (OVCAR-8) was over 100 µM and the TGI (OVCAR-8; read-out: Log TGI (converted)) was over 100 µM. It also gave a GI50 (KM12) of 17.4 µM, a CC50 (KM12; [3]) of 93.3 µM and a TGI (KM12; read-out: Log TGI (converted)) of 39.8 µM. The GI50 (U-251) was 16.2 µM, the LC50 (U-251) was 95.5 µM and the TGI (U-251; read-out: Log TGI (converted)) was 38.9 µM. It also gave a GI50 (IGROV-1) of 19.1 µM, a CC50 (IGROV-1; [3]) of over 100 µM and a TGI (IGROV-1; read-out: Log TGI (converted)) of 44.7 µM. It also gave a GI50 (Hs-578T) of 25.1 µM, an LC50 (Hs-578T) of over 100 µM and a TGI (Hs-578T; read-out: Log TGI (converted)) of 67.6 µM. For the same compound, the GI50 (SN12C) was 19.1 µM, the LC50 (SN12C) was over 100 µM and the TGI (SN12C; read-out: Log TGI (converted)) was 50.1 µM. For the same compound, the GI50 (HOP-92) was 17.4 µM, the CC50 (HOP-92; [3]) was over 100 µM and the TGI (HOP-92; read-out: Log TGI (converted)) was 46.8 µM. It also gave a GI50 (MDA-MB-231) of 15.5 µM, an LC50 (MDA-MB-231) of over 100 µM and a TGI (MDA-MB-231; read-out: Log TGI (converted)) of 45.7 µM. It also gave a GI50 (MDA-MB-435) of 20.9 µM, an LC50 (MDA-MB-435) of over 100 µM and a TGI (MDA-MB-435; read-out: Log TGI (converted)) of 57.5 µM. It also gave a GI50 (SF-539) of 19.5 µM, an LC50 (SF-539) of 81.3 µM and a TGI (SF-539; read-out: Log TGI (converted)) of 39.8 µM. For the same compound, the GI50 (A549) was 19.1 µM, the CC50 (A549; [3]) was over 100 µM and the TGI (A549; read-out: Log TGI (converted)) was 50.1 µM. The GI50 (HT-29) was 18.6 µM, the CC50 (HT-29; [3]) was 72.4 µM and the TGI (HT-29; read-out: Log TGI (converted)) was 37.2 µM. It also gave a GI50 [2] of 27.5 µM, a CC50 [2, 3] of over 100 µM and a TGI ([2]; read-out: Log TGI (converted)) of over 100 µM. The GI50 (SK-MEL-5) was 14.8 µM, the LC50 (SK-MEL-5) was 52.5 µM and the TGI (SK-MEL-5; read-out: Log TGI (converted)) was 27.5 µM. It also gave a GI50 (NCI/ADR-RES) of 26.3 µM, an LC50 (concentration killing 50% of cells) (NCI/ADR-RES) of over 100 µM and a TGI (NCI/ADR-RES; read-out: Log TGI (converted)) of 75.9 µM. It also gave a GI50 (DU-145) of 18.2 µM, a CC50 (DU-145; [3]) of over 100 µM and a TGI (DU-145; read-out: Log TGI (converted)) of 45.7 µM.

— ChEMBL document CHEMBL1141286, “Benzochromenones from the marine crinoid Comantheria rotula inhibit hypoxia-inducible factor-1 (HIF-1) in cell-based reporter assays and differentially suppress the growth of certain tumor cell lines” (J Nat Prod, 2007)
